Holding throughout (type): cell-based
For assay [1], the target named is T1, E3 ubiquitin-protein ligase Mdm2/Histone deacetylase 2 (Homo sapiens) (UniProt Q00987+Q92769). The assay can be described thus: PROTAC activity at MDM2/HDAC2 in human HCT-116 cells assessed as decrease in HDAC2 abundance by measuring remaining activity at 0.1 uM measured after 24 hrs by Western blot analysis (reference value: 100%). A digest of the protocol: (§1)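 HCT116 cells seeded in six-well plates for 24 h, then exposed 24 h to compound (0.01–10 μM) or DMSO in fresh medium. Lysis in Tris-HCl/NaCl/NP-40/Triton X-100 with protease inhibitor. Bradford-normalised 30 μg protein per lane. Quantitative Western blot used specific HDAC1, HDAC2, HDAC3, LSD1 or Sin3a antibodies with IRDye secondaries. Abundance compared with DMSO, n = 2 replicates.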
On the technique in general: Immunoblotting shows a protein as a band on a membrane.

Assay [2] deals with T1, E3 ubiquitin-protein ligase Mdm2/Histone deacetylase 2 (Homo sapiens). In words: PROTAC activity at MDM2/HDAC2 in human HCT-116 cells assessed as decrease in HDAC2 abundance by measuring remaining activity at 1 uM measured after 24 hrs by Western blot analysis (reference value: 100%). A digest of the protocol:
as §1

In assay [3] the target is T2, E3 ubiquitin-protein ligase Mdm2/Histone deacetylase 3 (Homo sapiens) (UniProt Q00987+O15379). In words: PROTAC activity at MDM2/HDAC3 in human HCT-116 cells assessed as induction of HDAC3 degradation at 0.01 to 10 uM by Western blot analysis. The following applies: dose 0.01-10 µM.
The target in assay [4] is E3 ubiquitin-protein ligase Mdm2/Histone deacetylase 1 (Homo sapiens) (UniProt Q00987+Q13547). In words: PROTAC activity at MDM2/HDAC1 in human HCT-116 cells assessed as decrease in HDAC1 abundance by measuring remaining activity at 0.025 uM measured after 24 hrs by Western blot analysis (reference value: 100%). Put shortly:
as §1

The target of assay [5] is T1, E3 ubiquitin-protein ligase Mdm2/Histone deacetylase 2 (Homo sapiens). The assay can be described thus: PROTAC activity at MDM2/HDAC2 in human HCT-116 cells assessed as decrease in HDAC2 abundance by measuring remaining activity at 2.5 uM measured after 24 hrs by Western blot analysis (reference value: 100%). Put shortly:
as §1

Assay [6] deals with T2, E3 ubiquitin-protein ligase Mdm2/Histone deacetylase 3 (Homo sapiens). In words: PROTAC activity at MDM2/HDAC3 in human HCT-116 cells assessed as reduction in HDAC3 abundance by measuring remaining activity at 5 uM measured after 24 hrs by Western blot analysis. A digest of the protocol: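 HCT116 cells in DMEM with 10% FBS and glutamine/penicillin/streptomycin at 37 °C, 5% CO2. Seeded 4 × 10^5 cells/well, after 24 h treated 24 h with DMSO or compound in fresh medium. Lysed in Tris-HCl/NaCl/NP-40/Triton X-100 buffer with protease inhibitor, Bradford-quantified, 30 μg protein per lane. Quantitative Western blot with specific HDAC1/2/3 antibodies, IRDye secondaries, infrared imaging, versus DMSO. n = 2 replicates.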

For assay [7], the target named is T3, Paired amphipathic helix protein Sin3a (Homo sapiens) (UniProt Q96ST3).
T3 sequence (whole entry): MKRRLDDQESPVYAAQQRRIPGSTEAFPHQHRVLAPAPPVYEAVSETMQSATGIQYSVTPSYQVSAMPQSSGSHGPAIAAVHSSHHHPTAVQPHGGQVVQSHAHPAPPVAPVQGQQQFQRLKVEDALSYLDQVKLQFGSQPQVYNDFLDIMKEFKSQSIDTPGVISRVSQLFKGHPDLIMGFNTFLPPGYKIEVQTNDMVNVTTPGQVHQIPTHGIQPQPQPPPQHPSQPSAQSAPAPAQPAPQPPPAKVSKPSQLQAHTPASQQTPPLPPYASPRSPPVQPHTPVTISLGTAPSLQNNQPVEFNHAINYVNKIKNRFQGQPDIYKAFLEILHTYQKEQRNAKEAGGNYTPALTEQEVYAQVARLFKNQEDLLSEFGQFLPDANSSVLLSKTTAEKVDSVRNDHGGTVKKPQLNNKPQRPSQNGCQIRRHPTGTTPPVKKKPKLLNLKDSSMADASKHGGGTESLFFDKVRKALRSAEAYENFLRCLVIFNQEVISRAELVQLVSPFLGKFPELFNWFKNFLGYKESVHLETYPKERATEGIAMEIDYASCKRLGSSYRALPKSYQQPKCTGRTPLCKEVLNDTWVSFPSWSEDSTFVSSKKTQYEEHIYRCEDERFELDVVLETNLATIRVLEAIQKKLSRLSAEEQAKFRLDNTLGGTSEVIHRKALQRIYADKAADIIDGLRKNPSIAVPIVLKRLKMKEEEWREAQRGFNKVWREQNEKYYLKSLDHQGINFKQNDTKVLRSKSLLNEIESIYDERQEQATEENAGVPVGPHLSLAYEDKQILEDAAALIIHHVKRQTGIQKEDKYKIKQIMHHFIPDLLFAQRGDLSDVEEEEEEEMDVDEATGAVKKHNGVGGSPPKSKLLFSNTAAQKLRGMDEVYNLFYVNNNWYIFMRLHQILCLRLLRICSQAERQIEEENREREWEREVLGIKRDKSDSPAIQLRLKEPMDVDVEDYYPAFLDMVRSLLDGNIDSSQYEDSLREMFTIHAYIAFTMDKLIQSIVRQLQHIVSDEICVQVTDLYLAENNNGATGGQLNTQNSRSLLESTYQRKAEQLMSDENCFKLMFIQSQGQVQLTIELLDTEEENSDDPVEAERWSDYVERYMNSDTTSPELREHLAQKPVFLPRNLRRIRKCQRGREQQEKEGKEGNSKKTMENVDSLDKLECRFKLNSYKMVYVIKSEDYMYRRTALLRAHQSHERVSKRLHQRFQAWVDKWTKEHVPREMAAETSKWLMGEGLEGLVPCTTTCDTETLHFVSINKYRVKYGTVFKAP
In words: Induction of SIN3A degradation in human HCT-116 cells assessed as reduction in SIN3A abundance by measuring remaining activity at 1 uM measured after 24 hrs by Western blot analysis (reference value: 100%). A digest of the protocol:
as §1

The target in assay [8] is Lysine-specific histone demethylase 1A (Homo sapiens) (UniProt O60341). In words: Induction of LSD1 degradation in human HCT-116 cells assessed as reduction in LSD1 abundance by measuring remaining activity at 0.01 uM measured after 24 hrs by Western blot analysis (reference value: 100%). Put shortly: as §1
Assay [9] shares this target. The assay can be described thus: Induction of LSD1 degradation in human HCT-116 cells assessed as reduction in LSD1 abundance by measuring remaining activity at 0.025 uM measured after 24 hrs by Western blot analysis (reference value: 100%). Put shortly: as §1
For assay [10] the target is unchanged. In words: Induction of LSD1 degradation in human HCT-116 cells assessed as reduction in LSD1 abundance by measuring remaining activity at 0.05 uM measured after 24 hrs by Western blot analysis (reference value: 100%). Put shortly:
as §1

The target is the same in assay [11]. In words: Induction of LSD1 degradation in human HCT-116 cells assessed as reduction in LSD1 abundance by measuring remaining activity at 0.5 uM measured after 24 hrs by Western blot analysis (reference value: 100%). A digest of the protocol: as §1
Assay [12] has the same target. In words: Induction of LSD1 degradation in human HCT-116 cells assessed as reduction in LSD1 abundance by measuring remaining activity at 5 uM measured after 24 hrs by Western blot analysis (reference value: 100%). A digest of the protocol: as §1

Calls of active or inactive are those of the source. The calls are words filed in the database; no cut-off is given here.

Data on one molecule can be found in ChEMBL document CHEMBL5357024, “MDM2 Antagonist Idasanutlin Reduces HDAC1/2 Abundance and Corepressor Partners but Not HDAC3” (ACS Med Chem Lett, 2024).

T1 sequence (Q00987 whole entry, looked up): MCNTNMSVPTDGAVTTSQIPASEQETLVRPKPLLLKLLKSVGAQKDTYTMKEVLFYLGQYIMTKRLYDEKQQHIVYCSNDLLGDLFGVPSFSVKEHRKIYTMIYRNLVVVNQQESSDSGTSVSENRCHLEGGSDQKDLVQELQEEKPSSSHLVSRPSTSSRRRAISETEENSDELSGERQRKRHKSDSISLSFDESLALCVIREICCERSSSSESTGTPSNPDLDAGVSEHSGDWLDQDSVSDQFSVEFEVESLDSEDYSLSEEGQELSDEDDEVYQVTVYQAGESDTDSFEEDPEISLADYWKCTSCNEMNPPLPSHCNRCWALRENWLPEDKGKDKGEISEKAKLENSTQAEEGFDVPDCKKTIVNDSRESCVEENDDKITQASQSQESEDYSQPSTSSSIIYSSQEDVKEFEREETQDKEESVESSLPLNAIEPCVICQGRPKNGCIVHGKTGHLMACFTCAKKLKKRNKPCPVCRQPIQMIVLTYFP
T1 sequence (Q92769 whole entry, looked up): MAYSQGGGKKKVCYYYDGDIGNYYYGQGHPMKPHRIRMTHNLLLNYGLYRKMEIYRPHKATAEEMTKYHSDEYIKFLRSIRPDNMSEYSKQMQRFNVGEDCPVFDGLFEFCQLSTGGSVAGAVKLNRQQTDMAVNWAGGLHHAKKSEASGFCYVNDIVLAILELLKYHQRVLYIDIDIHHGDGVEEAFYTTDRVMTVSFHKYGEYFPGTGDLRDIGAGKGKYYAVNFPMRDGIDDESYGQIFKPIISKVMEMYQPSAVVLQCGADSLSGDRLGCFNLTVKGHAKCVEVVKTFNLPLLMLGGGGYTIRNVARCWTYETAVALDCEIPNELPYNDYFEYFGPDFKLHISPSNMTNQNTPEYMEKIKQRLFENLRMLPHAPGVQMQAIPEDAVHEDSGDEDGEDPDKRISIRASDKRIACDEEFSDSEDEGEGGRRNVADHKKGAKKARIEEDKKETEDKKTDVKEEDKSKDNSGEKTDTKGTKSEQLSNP
T2 sequence (O15379 whole entry, looked up): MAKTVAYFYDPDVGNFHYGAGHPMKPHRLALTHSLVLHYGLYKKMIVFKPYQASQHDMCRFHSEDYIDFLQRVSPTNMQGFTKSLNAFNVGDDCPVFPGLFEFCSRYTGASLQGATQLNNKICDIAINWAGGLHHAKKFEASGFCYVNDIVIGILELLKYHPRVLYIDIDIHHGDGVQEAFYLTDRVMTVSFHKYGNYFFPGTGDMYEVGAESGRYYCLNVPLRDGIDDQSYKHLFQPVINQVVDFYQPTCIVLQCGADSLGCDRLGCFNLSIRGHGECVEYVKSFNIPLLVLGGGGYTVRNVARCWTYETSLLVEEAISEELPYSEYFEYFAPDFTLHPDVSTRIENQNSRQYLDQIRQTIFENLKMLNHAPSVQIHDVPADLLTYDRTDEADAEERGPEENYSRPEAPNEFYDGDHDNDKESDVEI
T2 sequence (Q00987 whole entry, looked up): as the sequence (Q00987 whole entry, looked up) above
Chain of E3 ubiquitin-protein ligase Mdm2/Histone deacetylase 1 (Homo sapiens) (Q00987 whole entry, looked up): as above
Chain of E3 ubiquitin-protein ligase Mdm2/Histone deacetylase 1 (Homo sapiens) (Q13547 whole entry, looked up): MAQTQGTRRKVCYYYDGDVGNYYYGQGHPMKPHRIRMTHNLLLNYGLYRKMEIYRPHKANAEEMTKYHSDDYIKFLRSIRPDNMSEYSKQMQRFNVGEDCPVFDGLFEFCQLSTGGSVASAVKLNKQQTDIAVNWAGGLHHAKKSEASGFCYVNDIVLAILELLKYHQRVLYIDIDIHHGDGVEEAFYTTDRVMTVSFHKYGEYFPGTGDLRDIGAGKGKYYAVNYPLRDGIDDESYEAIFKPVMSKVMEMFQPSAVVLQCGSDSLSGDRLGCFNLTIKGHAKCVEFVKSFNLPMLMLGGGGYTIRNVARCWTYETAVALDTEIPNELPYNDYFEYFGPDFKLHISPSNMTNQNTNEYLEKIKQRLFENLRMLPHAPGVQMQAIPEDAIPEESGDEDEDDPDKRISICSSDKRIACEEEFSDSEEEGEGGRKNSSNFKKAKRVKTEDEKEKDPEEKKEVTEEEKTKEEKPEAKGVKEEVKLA

Consider `COc1cc(C(=O)NCCOCCOCCOCCOCCC(=O)Nc2ccc(C(=O)Nc3ccccc3N)cc2)ccc1NC(=O)[C@@H]1N[C@@H](CC(C)(C)C)[C@](C#N)(c2ccc(Cl)cc2F)[C@H]1c1cccc(Cl)c1F`, for which the Activity in [1] turned out to be 92%; in assay [2] it was 69%; in [4], 94%; in assay [5], 72%; in [6], 105%; in assay [7], 70%. Further, the Activity in assay [8] worked out at 104%; in assay [9], 102%; in [10], 95%; in assay [11], 86%; in [12] it was 70%. The result in assay [3] was inactive.
